TRPC4 act: activators of mouse TRPC4 channel, primary screen, Fluo4 calcium, HEK293 TRPC4beta/mu-opioid cells | 310,000 tested, 0.49% active | Fluo4 calcium fluorescence; stronger effect = higher value | B-score at 10 µM | Short transient receptor potential channel 4 (Mus musculus), Q9QUQ5;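 active = B-score above 5 SD of library B-scores, and initial fluorescence ratio not above library mean plus 5 SD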;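 also: positive B-score marks a calcium rise read as TRPC4 activation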
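Material: HEK293 stable line with TRPC4beta plus mu-opioid receptor; technique: Fluo4 calcium-sensitive dye fluorescence, kinetic, 1 Hz baseline; timing: Fluo4 dye loading 45 min at room temperature, 110 s recording; controls: assay buffer as low control, maximal DAMGO as high control; read-out: integrated baseline-normalised fluorescence ratio, converted to per-well B score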
TRPC4 PAM: positive allosteric modulators of TRPC4, primary screen, cell-based, mouse TRPC4beta, HEK293 mu-opioid, Fluo-4 calcium; Short transient receptor potential channel 4 (Mus musculus), Q9QUQ5; B-score at 10 µM; 310,000 tested, 0.42% active; DAMGO EC20, Fluo-4 Ca2+ flux; stronger effect = higher value;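 active = B-score of calcium response area above 5 SD of library B-scores, with initial fluorescence ratio within 5 SD of library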;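 also: B-score of integrated fluorescence ratio over time as area under calcium response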
TRPC4 block: inhibitors of mouse TRPC4 channel, primary screen, Fluo4 calcium, HEK293 TRPC4beta/mu-opioid cells; Short transient receptor potential channel 4 (Mus musculus), Q9QUQ5; DAMGO-evoked Fluo4 calcium flux; stronger effect = lower value; B-score at 10 µM; 300,000 tested, 0.39% active;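 active = B-score over 3 SD under the library average, no early fluorescence shift, positive overall ratio signal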
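System: stable TRPC4beta/mu-opioid receptor HEK293 cells; Dosing: single-point compound dosing; Measured by: Fluo4 Ca2+ flux fluorescence; Read-out basis: per-well B score of integrated baseline-normalized Fluo4 ratio.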
TRPC6 act: mouse TRPC6 channel activators, primary screen, cell-based, HEK293, membrane potential dye; Short transient receptor potential channel 6 (Mus musculus), Q61143; HEK293-TRPC6 membrane potential dye fluorescence; stronger effect = higher value; B-score at 10 µM; 310,000 tested, 0.13% active; AID 2550, 2010;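 active = B-score of the integrated fluorescence ratio above library mean plus 3 SD, and starting fluorescence ratio within library mean plus 5 SD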;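 also: higher score means more depolarization so channel activation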
Target sequence (Q61143 whole entry, looked up): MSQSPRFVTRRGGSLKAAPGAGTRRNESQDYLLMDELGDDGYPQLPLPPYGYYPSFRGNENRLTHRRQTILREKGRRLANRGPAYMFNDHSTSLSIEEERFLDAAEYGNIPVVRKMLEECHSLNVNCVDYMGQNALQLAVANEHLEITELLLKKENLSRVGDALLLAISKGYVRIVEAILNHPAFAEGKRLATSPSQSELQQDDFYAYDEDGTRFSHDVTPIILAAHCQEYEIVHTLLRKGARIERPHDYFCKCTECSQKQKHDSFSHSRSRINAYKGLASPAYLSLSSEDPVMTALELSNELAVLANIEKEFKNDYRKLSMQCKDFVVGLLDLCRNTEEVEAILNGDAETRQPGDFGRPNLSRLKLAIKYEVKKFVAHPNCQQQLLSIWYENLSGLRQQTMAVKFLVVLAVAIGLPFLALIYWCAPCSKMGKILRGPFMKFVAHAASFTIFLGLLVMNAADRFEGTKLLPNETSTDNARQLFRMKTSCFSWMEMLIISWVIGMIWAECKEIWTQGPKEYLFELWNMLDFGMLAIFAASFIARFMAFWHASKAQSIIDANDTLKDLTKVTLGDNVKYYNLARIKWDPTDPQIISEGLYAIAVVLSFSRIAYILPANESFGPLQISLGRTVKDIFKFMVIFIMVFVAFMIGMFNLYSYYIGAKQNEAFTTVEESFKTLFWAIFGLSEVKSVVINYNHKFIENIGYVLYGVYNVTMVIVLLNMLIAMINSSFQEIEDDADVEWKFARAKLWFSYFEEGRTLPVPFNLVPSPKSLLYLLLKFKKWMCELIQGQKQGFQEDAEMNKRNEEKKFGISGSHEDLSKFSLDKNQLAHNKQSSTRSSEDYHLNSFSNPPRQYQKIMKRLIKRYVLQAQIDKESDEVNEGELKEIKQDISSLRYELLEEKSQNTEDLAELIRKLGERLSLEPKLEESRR
TRPC6 inh: mouse TRPC6 channel inhibitors, primary screen, cell-based, HEK293, membrane potential dye; B-score at 10 µM; ACh-evoked depolarization; stronger effect = lower value; 310,000 tested, 1.1% active;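 active = B-score under library mean minus 3 SD, initial fluorescence not abnormally high, positive integrated signal ratio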;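 also: B-score derived from integrated fluorescence ratio over the kinetic read; more negative B-score means stronger inhibition of depolarization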
TRPC4 sel inh 2: second selectivity test of TRPC6 inhibitors: effect on mouse TRPC4. shares compounds with TRPC6 inh. HEK293 TRPC4/MOR, membrane potential dye fluorescence; channel activated by saturating DAMGO dose. inhibition, % at 10 µM. 920 tested, 42% active. AID 2776;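 active = compounds whose fluorescence signal differed from control wells by over 3 SD, either direction, in both duplicate plates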
TRPC4 spec: mouse TRPC4 modulation by TRPC6 hits, confirmation, selectivity assay for TRPC6 inhibitor project, cell-based, HEK293 TRPC4/mu-opioid, membrane potential dye; membrane potential fluorescence; 920 tested, 61% active; shares compounds with TRPC6 inh; activity change, negative = inhibition, % at 10 µM; AID 2777, 2010;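 active = rise or fall in signal beyond 3 SD of buffer-only wells in both replicate plates, either sign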;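 also: integrated kinetic ratio of fluorescence range over baseline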
HEK293 MPD ctr 2-1: nonspecific membrane potential effects, parental HEK293, confirmation, counter-screen for TRPC6 inhibitor project, cell-based, second counter screen; signal change vs control, % at 10 µM; 920 tested, 31% active; shares compounds with TRPC6 inh; parental HEK293 membrane potential dye fluorescence; maximal acetylcholine challenge after compound addition;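 active = membrane potential signal moving either way by over 3 SD of the maximum-effect control, in both duplicate plates, meaning non-specific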
HEK293 MPD ctr-1: membrane potential modulation in parental HEK293, confirmation, counter-screen for TRPC6 inhibitor project, cell-based; 920 tested, 60% active; membrane potential signal change, % at 10 µM; parental HEK293 membrane potential dye fluorescence; shares compounds with TRPC6 inh;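 active = membrane potential signal shifting up or down by more than 3 SD of buffer-only wells, on both duplicate plates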
HEK293 MPD ctr-2: parental HEK293 membrane potential modulation, confirmation, counter-screen for TRPC6 modulator project, cell-based; membrane potential signal change, % at 10 µM; membrane potential dye fluorescence; shares compounds with TRPC6 inh; AID 488924, 2010; 2,400 tested, 51% active;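 active = membrane potential signal moves up or down beyond 5 SD from buffer-only wells, on both duplicate plates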
HEK293 MPD ctr 2-2: second counter-screen for TRPC6 modulators: effect in parental HEK293 cells | shares compounds with TRPC6 inh | membrane potential dye fluorescence; after compound, maximal acetylcholine stimulation | inhibition, % at 10 µM | 2,400 tested, 14% active | AID 488926;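 active = membrane potential signal drops by more than 5 SD from the mean control signal, in both duplicate plates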;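 also: plate controls were acetylcholine ECmax control wells for no effect and buffer only wells for full effect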
TRPC4 ctr mod: TRPC4 modulation by TRPC6 hit compounds, confirmation, selectivity assay for TRPC6 modulator project, cell-based, HEK293 TRPC4/mu-opioid, membrane potential dye, mouse. shares compounds with TRPC6 inh. membrane potential fluorescence. percent change from control (negative = decrease, positive = increase), % at 10 µM. 2,400 tested, 69% active;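 active = membrane potential signal moved up or down beyond 5 SD of buffer control wells, in both duplicate plates, actives on both sides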;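 also: plate controls were assay buffer wells for no effect and DAMGO maximal-effect wells for full effect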
TRPC4 ctr inh 2: mouse TRPC4 off-target activity of TRPC6 modulators, second screen. shares compounds with TRPC6 inh. HEK293 TRPC4/mu-opioid, membrane potential dye fluorescence; stimulated with maximal-effect DAMGO. inhibition, % at 10 µM. 2,400 tested, 55% active. AID 488928;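 active = drop in membrane potential signal beyond 5 SD of the control wells in both duplicate plates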;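 also: TRPC4 counter screen for TRPC6 hits run under conditions tuned for TRPC6 not TRPC4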
TRPC6 block conf: mouse TRPC6 channel inhibitors, confirmation, HEK293 cells, membrane potential dye, duplicate | shares compounds with TRPC6 inh | ACh-evoked depolarization | inhibition, % at 10 µM | 3,300 tested, 43% active;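 active = fluorescence ratio falls more than 5 SD below the full-stimulation control mean, in both duplicate runs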;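 also: integrated fluorescence ratio of peak minus minimum over baseline after agonist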
TRPC6 act confirm: mouse TRPC6 channel activators, confirmation, HEK293 cells, membrane potential dye, duplicate | shares compounds with TRPC6 inh | HEK293-TRPC6 membrane potential dye fluorescence, FDSS | activation, % at 10 µM | 2,800 tested, 11% active | AID 488961, 2010;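 active = ratio signal rise beyond 5 SD above unstimulated control wells' mean, seen in both duplicate runs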;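 also: plate controls were buffer EC0 wells for no effect and acetylcholine ECmax response for full effect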
* = called active by the depositor. Only some compounds are listed: those with a hit (about 2.3% of all), similar ones and a draw of the others.

Screening c1cncc(-c2nc(NCCCn3ccnc3)c3ccccc3n2)c1 returned TRPC4 act inactive, TRPC4 PAM inactive, TRPC4 block inactive, TRPC6 act inactive and TRPC6 inh inactive.
`Cc1ccc(S(=O)(=O)N2CCN(C(=O)c3ccccc3)CC2)cc1` gave TRPC4 act inactive, TRPC4 PAM inactive, TRPC4 block inactive, TRPC6 act 15*, TRPC6 inh -12*, HEK293 MPD ctr-2 inactive, HEK293 MPD ctr 2-2 inactive, TRPC4 ctr mod inactive, TRPC4 ctr inh 2 inactive, TRPC6 block conf 66%* and TRPC6 act confirm 98%*.
For O=C(NCCC1CCCCN1S(=O)(=O)c1ccc(F)cc1)C(=O)NCc1ccccn1 (centres undefined) the results were TRPC4 act inactive, TRPC4 PAM inactive, TRPC4 block inactive, TRPC6 act inactive and TRPC6 inh inactive.
COc1cccc2sc3ccc(C#CC4(N)CCCCC4)cc3c(=O)c12 was read as TRPC4 act inactive, TRPC4 PAM inactive, TRPC4 block inactive, TRPC6 act inactive, TRPC6 inh -9.2*, TRPC4 sel inh 2 59%*, TRPC4 spec -15%*, HEK293 MPD ctr 2-1 inactive, HEK293 MPD ctr-1 -228%*, TRPC6 block conf 57%* and TRPC6 act confirm inactive.
`c1ccc(-c2nc(N3CCNCC3)nc3ccccc23)cc1` gave TRPC4 act inactive, TRPC4 PAM 18*, TRPC4 block inactive, TRPC6 act inactive, TRPC6 inh -8*, TRPC4 sel inh 2 40%*, TRPC4 spec inactive, HEK293 MPD ctr 2-1 inactive, HEK293 MPD ctr-1 4.7%*, TRPC6 block conf inactive and TRPC6 act confirm inactive.
Screening Cc1cc(NC(=O)Nc2cccc(Cl)c2)n(-c2ccccc2)n1 returned TRPC4 act inactive, TRPC4 PAM inactive, TRPC4 block inactive, TRPC6 act inactive and TRPC6 inh inactive.
For O=C(O)C1CC(c2ccccc2)=Nc2ccccc2S1 (centres undefined) the results were TRPC4 act inactive, TRPC4 PAM inactive, TRPC4 block inactive, TRPC6 act inactive, TRPC6 inh -5.3*, HEK293 MPD ctr-2 136%*, HEK293 MPD ctr 2-2 inactive, TRPC4 ctr mod 28%*, TRPC4 ctr inh 2 inactive and TRPC6 block conf inactive.
Screening Cc1nc2c(C)cccc2c2c1CCN2c1ccccc1F returned TRPC4 act inactive, TRPC4 PAM inactive, TRPC4 block inactive, TRPC6 act inactive, TRPC6 inh -5.8*, HEK293 MPD ctr-2 -143%*, HEK293 MPD ctr 2-2 inactive, TRPC4 ctr mod -20%*, TRPC4 ctr inh 2 58%*, TRPC6 block conf 50%* and TRPC6 act confirm inactive.
COc1ccc(S(=O)(=O)NNc2nc(C)cc(C)n2)cc1Br was read as TRPC4 act inactive, TRPC4 PAM inactive, TRPC4 block inactive, TRPC6 act inactive and TRPC6 inh inactive.
Screening Cc1cc(N2CCOCC2)c2c(N)c(Br)cc(C)c2n1 returned TRPC4 act inactive, TRPC4 PAM inactive, TRPC4 block inactive, TRPC6 act inactive, TRPC6 inh -5.1*, HEK293 MPD ctr-2 -301%*, HEK293 MPD ctr 2-2 inactive, TRPC4 ctr mod -57%*, TRPC4 ctr inh 2 42%*, TRPC6 block conf inactive and TRPC6 act confirm inactive.
Screening CCC(C)(C)NC(=O)C(c1ccc(C)o1)N(Cc1cccs1)C(=O)Cn1nnc2ccccc21 (centres undefined) returned TRPC4 act inactive, TRPC4 PAM inactive, TRPC4 block inactive, TRPC6 act 15*, TRPC6 inh inactive, HEK293 MPD ctr-2 342%*, HEK293 MPD ctr 2-2 inactive, TRPC4 ctr mod 80%*, TRPC4 ctr inh 2 inactive, TRPC6 block conf inactive and TRPC6 act confirm 99%*.

Screening data from PubChem.
